From ChEMBL document CHEMBL1145181, “Heterocyclic and phenyl double-bond-locked combretastatin analogues possessing potent apoptosis-inducing activity in HL60 and in MDR cell lines” (J Med Chem, 2005)
Several values for one entry are separate records, joined by “and”; a condition that tells them apart may be missing. Identical values can stand only once. One block for each compound: values may come before it.

Experiments:
Osteoclast-like [1] = assay: Percentage of CFU-GEMM inhibition value after 14 days for bone marrow cells treated with compound at IC90; format: functional, Homo sapiens
K562 [2] = assay: Concentration to induce apoptosis in 50% cells was determined in K562 cell lines; format: functional, cell-based; conditions: Homo sapiens
HL-60 [3] = assay: Inhibitory concentration to inhibit cell growth 50% was determined in HL60 cells; format: functional, cell-based; conditions: Homo sapiens
How it was run: (§1)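 Leukemia cells grown in RPMI 1640 with 10% FCS, penicillin, streptomycin and 2 mM L-glutamine at 37 °C, 5% CO2. Compounds from 20 mM DMSO stocks, final DMSO ≤0.5%. 2 × 10^5 cells in 1 mL were exposed to a range of concentrations for 48 h. Viable cells were counted by trypan blue on a hemocytometer and expressed as percent of control proliferation.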

HuT78 [4] = assay: Percentage of apoptotis was determined in HUT78 cells after 48 h of exposure at 2 uM concentration; format: functional, Homo sapiens
How it was run: (§2)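 HUT78 (Fas-expressing) and HUT78B1 (nonfunctional death-domain-deleted Fas) cells were exposed to compound for 48 h. Apoptosis was scored morphologically by fluorescence microscopy after acridine orange/ethidium bromide staining, based on chromatin condensation and apoptotic bodies.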

HL-60 [5] = assay: Percentage of apoptotis inhibition at 2 uM concentration was determined in HL60 cells in the presence of Z-LEHD-fmk inhibitor; format: functional, Homo sapiens; parameters: scale not given: the % may be the effect or the level left
How it was run: (§3)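 HL60 cells (2 × 10^5) were pretreated for 2 h with Fas-blocking MoAb ZB4 or with caspase-9 inhibitor Z-LEHD-fmk (5 µM) before compound was added. Apoptosis was scored at 48 h by acridine orange/ethidium bromide morphology and expressed as percent inhibition.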

HL-60 [6] = assay: Percentage of apoptotis inhibition at 2 uM concentration was determined in HL60 cells in the presence of Fas-blocking monoclonal antibody; format: functional, Homo sapiens; parameters: scale not given: the % may be the effect or the level left; how it was run: as §3
HL-60 [7] = assay: Concentration to induce apoptosis in 50% cells was determined in HL60R cell lines; format: functional, cell-based; conditions: Homo sapiens
K562 [8] = assay: Inhibitory concentration against K562ADR cell lines; format: functional, cell-based; conditions: Homo sapiens; how it was run: as §1
[9] = Inhibitory concentration against HL60R cell lines; format: functional, cell-based, Homo sapiens; conditions: hl-60; how it was run: as §1
[10] = Therapeutic index (IC90/percentage of CFUGEMM inhibition) value after 14 days for bone marrow cells treated with compound at IC90; format: cell-based; conditions: human, 336 h
K562 [11] = assay: Concentration to induce apoptosis in 50% cells was determined in K562ADR cell lines; format: functional, cell-based; conditions: Homo sapiens
HuT78 [12] = assay: Percentage of apoptotis in HUT78B1 cells after 48 h of exposure at 2 uM concentration; format: functional, Homo sapiens; how it was run: as §2
HL-60 [13] = assay: Concentration to induce apoptosis in 50% cells was determined in HL60 cells; format: functional, cell-based; conditions: Homo sapiens
HL-60 [14] = assay: Percentage of mitosis after 8 hr exposure of HL60 cells at 2 uM; format: functional, Homo sapiens
How it was run: (§4)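 HL60 cells were exposed to compound for 8 h. Mitotic cells were then counted by fluorescence microscopy after acridine orange and ethidium bromide staining.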

[15] = Concentration required to inhibit cell growth 50% was determined in HL60R cell lines; format: functional, cell-based, Homo sapiens; how it was run: as §1
HL-60 [16] = assay: Percentage of apoptotis inhibition at 0.3 uM concentration was determined in HL60 cells in the presence of Z-LEHD-fmk inhibitor; format: functional, Homo sapiens; parameters: scale not given: the % may be the effect or the level left; how it was run: as §3
[17] = Percentage of apoptotis in HUT78 cells after 48 h of exposure at 2 uM concentration; format: functional, Homo sapiens; conditions: in the assay text read “at IC90 concentration” for “at 2 uM concentration”; how it was run: as §2
Osteoclast-like [18] = assay: Percentage of CFU-GEMM inhibition after 14 days for bone marrow cells treated with compound at IC90; format: functional, Homo sapiens
HL-60 [19] = assay: Percentage of mitosis after 8 hr exposure of HL60 cells to the compound at 1 uM; format: functional, Homo sapiens; how it was run: as §4
HL-60 [20] = assay: Percentage of apoptotis inhibition at 0.3 uM concentration was determined in HL60 cells in the presence of Fas-blocking monoclonal antibody; format: functional, Homo sapiens; parameters: scale not given: the % may be the effect or the level left; how it was run: as §3
K562 [21] = assay: Concentration required to inhibit cell growth 50% was determined in K562ADR cell lines; format: functional, cell-based; conditions: Homo sapiens; how it was run: as §1
HL-60 [22] = assay: Percentage of apoptotis inhibition at 0.5 uM concentration was determined in HL60 cells in the presence of Z-LEHD-fmk inhibitor; format: functional, Homo sapiens; parameters: scale not given: the % may be the effect or the level left; how it was run: as §3
HL-60 [23] = assay: Apoptotic concentration to induce apoptosis in 50% cells was determined in HL60R cell lines; format: functional, cell-based; conditions: Homo sapiens
HL-60 [24] = assay: Percentage of apoptotis inhibition at 0.5 uM concentration was determined in HL60 cells in the presence of Fas-blocking monoclonal antibody; format: functional, Homo sapiens; parameters: scale not given: the % may be the effect or the level left; how it was run: as §3
HL-60 [25] = assay: Percentage of mitosis after 8 hr exposure of HL60 cells to the compound at 2.5 nM; format: functional, Homo sapiens; how it was run: as §4

SMILES: COc1ccc(-c2ccc(-c3cc(OC)c(OC)c(OC)c3)cc2)cc1O
- IC50 (HL-60 [3]): 30000 nM
- AC50 (HL-60 [13]): 35000 nM

SMILES: COc1ccc(-c2cccnc2-c2cc(OC)c(OC)c(OC)c2)cc1O
- IC50 (HL-60 [3]): 300 nM
- AC50 (HL-60 [13]): 600 nM

SMILES: COc1ccc(-c2ccccc2-c2cc(OC)c(OC)c(OC)c2)cc1O
- IC50 (HL-60 [3]): 20000 nM
- AC50 (HL-60 [13]): 30000 nM

SMILES: COc1ccc(-c2cccc(-c3cc(OC)c(OC)c(OC)c3)c2)cc1O
- IC50 (HL-60 [3]): 12000 nM
- AC50 (HL-60 [13]): 22000 nM

SMILES: COc1ccc(-c2cc(-c3cc(OC)c(OC)c(OC)c3)on2)cc1O
- IC50 (HL-60 [3]): 3000 nM
- AC50 (HL-60 [13]): 4000 nM

SMILES: COc1ccc(-c2ncccc2-c2cc(OC)c(OC)c(OC)c2)cc1O
- IC50 (HL-60 [3]): 5000 nM
- AC50 (HL-60 [13]): 10000 nM

SMILES: COc1ccc(-c2cc(Cl)cnc2-c2cc(OC)c(OC)c(OC)c2)cc1O
- IC50 (HL-60 [3]): 500 nM
- AC50 (HL-60 [13]): 800 nM

SMILES: COc1ccc(-c2cc(-c3cc(OC)c(OC)c(OC)c3)no2)cc1O
- IC50 (HL-60 [3]): 3000 nM
- AC50 (HL-60 [13]): 4500 nM

SMILES: COc1ccc(/C=C\c2cc(OC)c(OC)c(OC)c2)cc1O [COMBRETASTATIN A4]
- CFU-GEMM (Osteoclast-like [1]): 37%
- Ratio [10]: 2.4
- Activity (HL-60 [25]): 88%

The next lines start with results.

- IC50 (HL-60 [3]): 900 nM
- IC50 (K562 [8]): 2000 nM
- IC50 [9]: 3000 nM and 1000 nM
SMILES: COc1ccc([C@H]2ON=C(S(=O)(=O)c3ccccc3)[C@@H]2c2cc(OC)c(OC)c(OC)c2)cc1O
- CFU-GEMM (Osteoclast-like [1]): 42%
- AC50 (K562 [2]): 2000 nM
- Activity (HuT78 [4]): 70%
- Activity (HL-60 [5]): 71.5%
- Activity (HL-60 [6]): 25%
- AC50 (HL-60 [7]): 5000 nM
- Ratio [10]: 2.1
- AC50 (K562 [11]): 8000 nM
- Activity (HuT78 [12]): 46%
- AC50 (HL-60 [13]): 2000 nM
- Activity (HL-60 [14]): 18%

- IC50 (HL-60 [3]): 2000 nM
SMILES: COc1ccc([C@@H]2ON=C(C)[C@@H]2c2cc(OC)c(OC)c(OC)c2)cc1O
- AC50 (HL-60 [13]): 3500 nM

- IC50 (HL-60 [3]): 1500 nM
SMILES: COc1ccc(C2=NOC(c3cc(OC)c(OC)c(OC)c3)C2)cc1O (configuration not stated)
- AC50 (HL-60 [13]): 2200 nM

- IC50 (HL-60 [3]): 2000 nM
SMILES: COc1ccc([C@@H]2C(C)=NO[C@@H]2c2cc(OC)c(OC)c(OC)c2)cc1O
- AC50 (HL-60 [13]): 3500 nM

- IC50 (HL-60 [3]): 100 nM
- IC50 (K562 [21]): 500 nM
SMILES: COC1=NO[C@@H](c2ccc(OC)c(O)c2)[C@H]1c1cc(OC)c(OC)c(OC)c1
- IC50 ([15]; Homo sapiens, HL60R): 250 nM
- IC50 ([15]; hl60r): 250 nM
- AC50 (K562 [2]): 400 nM
- Activity (HL-60 [16]): 50%
- AC50 (HL-60 [7]): 750 nM
- Activity [17]: 80%
- CFU-GEMM (Osteoclast-like [18]): 36%
- Ratio [10]: 2.5
- AC50 (K562 [11]): 2000 nM
- Activity (HL-60 [19]): 17%
- Activity (HuT78 [12]): 60%
- Activity (HL-60 [20]): 25%
- AC50 (HL-60 [13]): 300 nM

- IC50 (HL-60 [3]): 250 nM
- IC50 (K562 [21]): 500 nM
SMILES: COC1=NO[C@H](c2cc(OC)c(OC)c(OC)c2)[C@@H]1c1ccc(OC)c(O)c1
- CFU-GEMM (Osteoclast-like [1]): 34%
- Activity (HL-60 [22]): 91.4%
- AC50 (HL-60 [23]): 2000 nM
- IC50 ([15]; hl60r): 750 nM and 200 nM
- AC50 (K562 [2]): 400 nM
- Activity [17]: 75%
- Ratio [10]: 2.6
- AC50 (K562 [11]): 2000 nM
- Activity (HL-60 [19]): 15%
- Activity (HL-60 [24]): 57%
- Activity (HuT78 [12]): 40%
- AC50 (HL-60 [13]): 500 nM

- IC50 (HL-60 [3]): 3200 nM
SMILES: COc1ccc(C2CC(c3cc(OC)c(OC)c(OC)c3)=NO2)cc1O (configuration not stated)
- AC50 (HL-60 [13]): 5500 nM

- IC50 (HL-60 [3]): 15000 nM
SMILES: COc1ccc([C@H]2C(S(=O)(=O)c3ccccc3)=NO[C@@H]2c2cc(OC)c(OC)c(OC)c2)cc1O
- AC50 (HL-60 [13]): 25000 nM
